{"source": "ChEMBL document CHEMBL4699451", "about": "“Discovery of BIIB068: A Selective, Potent, Reversible Bruton's Tyrosine Kinase Inhibitor as an Orally Efficacious Agent for Autoimmune Diseases” (J Med Chem, 2020)", "key": {"[1]": {"test": "Cmax in cynomolgus monkey at 5 mg/kg, po", "assay_type": "ADME, organism-based, Macaca fascicularis", "set-up": "route oral, dose 5 mg/kg", "settings": "in vivo; call rule not given here"}, "[2]": {"test": "Oral bioavailability in cynomolgus monkey at 5 mg/kg", "assay_type": "ADME, organism-based, Macaca fascicularis", "settings": "in vivo"}, "[3]": {"molecular_target": "T1, Tyrosine-protein kinase BTK (Mus musculus, UniProt P35991)", "T1 sequence (P35991 whole entry)": "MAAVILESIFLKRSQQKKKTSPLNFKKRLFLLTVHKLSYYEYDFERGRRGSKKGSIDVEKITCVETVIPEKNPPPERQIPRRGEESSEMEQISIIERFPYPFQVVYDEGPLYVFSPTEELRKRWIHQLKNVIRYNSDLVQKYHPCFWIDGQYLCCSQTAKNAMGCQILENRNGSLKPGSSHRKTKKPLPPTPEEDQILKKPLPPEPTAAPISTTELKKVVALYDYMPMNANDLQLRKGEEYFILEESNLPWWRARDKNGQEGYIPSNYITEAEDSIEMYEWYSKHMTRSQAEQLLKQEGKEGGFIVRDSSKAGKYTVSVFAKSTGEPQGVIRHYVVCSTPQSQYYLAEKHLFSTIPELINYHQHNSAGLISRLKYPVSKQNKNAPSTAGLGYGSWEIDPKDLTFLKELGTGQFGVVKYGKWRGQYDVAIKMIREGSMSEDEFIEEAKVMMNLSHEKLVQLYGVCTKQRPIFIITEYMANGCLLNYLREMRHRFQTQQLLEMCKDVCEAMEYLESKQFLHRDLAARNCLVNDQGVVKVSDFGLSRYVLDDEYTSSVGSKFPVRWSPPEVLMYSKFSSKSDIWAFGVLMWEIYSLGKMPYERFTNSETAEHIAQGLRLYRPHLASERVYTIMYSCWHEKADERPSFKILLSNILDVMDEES", "test": "Inhibition of BTK in DBA1 mouse whole blood assessed as reduction in BTK phosphorylation", "assay_type": "tissue-based"}, "[4]": {"test": "Half life in cynomolgus monkey at 1 mg/kg, iv", "assay_type": "ADME, organism-based, Macaca fascicularis", "settings": "in vivo"}, "[5]": {"test": "Oral bioavailability in dog at 5 mg/kg", "assay_type": "ADME, organism-based, Canis lupus familiaris", "settings": "in vivo"}, "[6]": {"molecular_target": "T2, Cytochrome P450 1A2 (Homo sapiens, UniProt P05177)", "T2 sequence (P05177 whole entry)": "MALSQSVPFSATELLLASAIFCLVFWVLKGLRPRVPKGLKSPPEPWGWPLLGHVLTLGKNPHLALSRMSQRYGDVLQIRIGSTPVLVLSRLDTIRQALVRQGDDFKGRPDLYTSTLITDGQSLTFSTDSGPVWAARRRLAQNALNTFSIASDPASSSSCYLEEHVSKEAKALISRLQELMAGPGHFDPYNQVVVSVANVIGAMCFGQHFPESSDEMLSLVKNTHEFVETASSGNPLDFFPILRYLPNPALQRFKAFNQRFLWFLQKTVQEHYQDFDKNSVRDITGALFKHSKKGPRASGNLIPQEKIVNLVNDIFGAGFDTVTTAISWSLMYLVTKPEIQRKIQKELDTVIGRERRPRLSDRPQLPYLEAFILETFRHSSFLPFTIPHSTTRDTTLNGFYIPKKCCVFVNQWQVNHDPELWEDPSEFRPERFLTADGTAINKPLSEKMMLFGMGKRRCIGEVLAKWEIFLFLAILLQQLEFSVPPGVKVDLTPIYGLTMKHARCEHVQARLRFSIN", "test": "Inhibition of CYP1A2 in human liver microsomes using phenacetin as substrate measured after 15 mins in presence of NADPH by LC-MS/MS analysis", "assay_type": "ADME"}, "[7]": {"molecular_target": "Cytochrome P450 2C9 (Homo sapiens, UniProt P11712)", "sequence (P11712 whole entry)": "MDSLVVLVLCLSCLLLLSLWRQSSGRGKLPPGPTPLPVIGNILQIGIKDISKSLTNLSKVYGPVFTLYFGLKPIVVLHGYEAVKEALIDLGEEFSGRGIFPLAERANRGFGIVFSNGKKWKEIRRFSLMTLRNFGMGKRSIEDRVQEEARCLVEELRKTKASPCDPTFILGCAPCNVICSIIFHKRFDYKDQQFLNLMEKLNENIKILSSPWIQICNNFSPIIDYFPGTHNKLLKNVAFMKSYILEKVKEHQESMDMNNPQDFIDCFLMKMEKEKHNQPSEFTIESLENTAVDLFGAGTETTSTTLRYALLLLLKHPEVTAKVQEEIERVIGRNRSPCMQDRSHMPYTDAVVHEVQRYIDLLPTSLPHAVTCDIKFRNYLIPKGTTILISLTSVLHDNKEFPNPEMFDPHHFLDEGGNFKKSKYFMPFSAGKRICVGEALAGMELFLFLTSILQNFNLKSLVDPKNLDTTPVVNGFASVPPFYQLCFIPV", "test": "Inhibition of CYP2C9 in human liver microsomes using tolbutamide as substrate measured after 15 mins in presence of NADPH by LC-MS/MS analysis", "assay_type": "ADME"}, "[8]": {"test": "AUC in cynomolgus monkey at 5 mg/kg, po", "assay_type": "ADME, organism-based, Macaca fascicularis", "set-up": "dose 5 mg/kg", "settings": "in vivo"}, "[9]": {"test": "Drug metabolism in human liver microsomes assessed as N-demethylation", "assay_type": "ADME, Microsome"}, "[10]": {"test": "Toxicity in Sprague-Dawley rat assessed as effect on clinical sign measured up to 13 weeks", "settings": "in vivo, 2184 h", "summary_of_the_method": "(§1)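 GLP toxicity studies lasting up to 13 weeks, run in Sprague-Dawley rats and cynomolgus monkeys.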"}, "[11]": {"test": "AUC (infinity) in Sprague-Dawley rat at 50 mg/kg", "assay_type": "ADME, organism-based", "set-up": "time infinity, dose 50 mg/kg", "settings": "in vivo", "summary_of_the_method": "(§2)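 Sprague-Dawley rats and cynomolgus monkeys given compound daily in GLP toxicity studies lasting up to 13 weeks; daily AUCinf taken at the no-observed-adverse-effect dose level of each species.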"}, "[12]": {"test": "Toxicity in cynomolgus monkey assessed as effect on cardiovascular system administered as single dose", "set-up": "species or system Macaca fascicularis", "settings": "in vivo", "summary_of_the_method": "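Single-dose cardiovascular safety study in cynomolgus monkeys.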"}, "[13]": {"molecular_target": "T2, Cytochrome P450 1A2", "test": "Induction of CYP1A2 in human hepatocytes up to 50 uM", "assay_type": "ADME, cell-based, Hepatocyte", "summary_of_the_method": "(§3)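 Sandwich-cultured human hepatocytes exposed at concentrations up to 50 μM; induction of CYP1A2, 2B6 and 3A4 assessed.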"}, "[14]": {"test": "Toxicity in Sprague-Dawley rat assessed as effect on CNS administered as single dose", "settings": "in vivo", "summary_of_the_method": "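Single-dose CNS and respiratory safety studies in rats.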"}, "[15]": {"test": "AUC in rat at 5 mg/kg, po", "assay_type": "ADME, organism-based", "set-up": "dose 5 mg/kg", "settings": "in vivo"}, "[16]": {"test": "Toxicity in cynomolgus monkey assessed as effect on food consumption measured up to 13 weeks", "set-up": "species or system Macaca fascicularis", "settings": "in vivo, 2184 h", "summary_of_the_method": "as §1"}, "[17]": {"molecular_target": "T3, Cytochrome P450 3A4 (Homo sapiens, UniProt P08684)", "T3 sequence (P08684 whole entry)": "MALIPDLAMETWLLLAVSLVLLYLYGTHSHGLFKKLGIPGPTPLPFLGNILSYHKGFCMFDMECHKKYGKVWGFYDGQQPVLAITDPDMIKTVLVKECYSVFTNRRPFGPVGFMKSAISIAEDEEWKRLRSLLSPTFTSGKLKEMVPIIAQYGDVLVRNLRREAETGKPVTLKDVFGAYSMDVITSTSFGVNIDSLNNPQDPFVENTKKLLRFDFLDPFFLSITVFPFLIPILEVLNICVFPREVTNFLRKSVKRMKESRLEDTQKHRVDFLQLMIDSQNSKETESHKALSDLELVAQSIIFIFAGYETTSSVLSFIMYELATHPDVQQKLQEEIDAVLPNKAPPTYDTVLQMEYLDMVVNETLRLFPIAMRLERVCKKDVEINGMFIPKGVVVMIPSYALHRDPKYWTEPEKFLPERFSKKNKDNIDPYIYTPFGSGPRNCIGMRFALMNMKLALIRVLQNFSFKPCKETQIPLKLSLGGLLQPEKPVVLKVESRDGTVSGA", "test": "Induction of CYP3A4 in human hepatocytes up to 50 uM", "assay_type": "ADME, cell-based, Hepatocyte", "summary_of_the_method": "as §3"}, "[18]": {"molecular_target": "T3, Cytochrome P450 3A4", "test": "Inhibition of CYP3A4 in human liver microsomes using testosterone as substrate measured after 15 mins in presence of NADPH by LC-MS/MS analysis", "assay_type": "ADME"}, "[19]": {"test": "Clearance in cynomolgus monkey at 1 mg/kg, iv relative to hepatic blood flow", "assay_type": "ADME, organism-based, Macaca fascicularis", "settings": "in vivo"}, "[20]": {"test": "Cmax in dog at 5 mg/kg, po", "assay_type": "ADME, organism-based, Canis lupus familiaris", "set-up": "route oral, dose 5 mg/kg", "settings": "in vivo"}, "[21]": {"test": "Toxicity in Sprague-Dawley rat assessed as effect on clinical pathology measured up to 13 weeks", "settings": "in vivo, 2184 h", "summary_of_the_method": "as §1"}, "[22]": {"test": "In vivo inhibition of BTK-dependent B cell activation in TI-2 antigen/ NP-Ficoll-induced DBA1 mouse immunized model assessed as reduction in anti-NP IgM antibody titer administered orally twice daily for 10 days measured post last dose by ELISA", "assay_type": "functional, organism-based", "settings": "DBA1, po, 240 h, dose mg/kg 1-50, time 10 day"}, "[23]": {"test": "Toxicity in Sprague-Dawley rat measured up to 13 weeks", "settings": "in vivo", "summary_of_the_method": "as §1"}, "[24]": {"test": "Toxicity in cynomolgus monkey measured up to 13 weeks", "set-up": "species or system Macaca fascicularis", "settings": "in vivo", "summary_of_the_method": "as §1"}, "[25]": {"test": "Kinetic solubility of compound at pH 6.8 by shake flask method", "assay_type": "physicochemical", "settings": "buffer, read-out: Kinetic_solubility"}, "[26]": {"test": "AUC in dog at 5 mg/kg, po", "assay_type": "ADME, organism-based, Canis lupus familiaris", "set-up": "dose 5 mg/kg", "settings": "in vivo"}, "[27]": {"molecular_target": "T1, Tyrosine-protein kinase BTK", "test": "In vivo inhibition of BTK in TI-2 antigen/ NP-Ficoll-induced DBA1 mouse immunized model assessed as reduction in BTK phosphorylation administered orally twice daily for 10 days measured post last dose", "assay_type": "functional, organism-based", "summary_of_the_method": "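Female DBA/1 mice, nine per arm, were immunized with 30 µg NP-Ficoll ip on day 0 and dosed PO twice daily for 10 days (1-50 mg/kg/dose) in 0.5% carboxymethylcellulose/0.1% Tween 80. On day 10, serum NP-specific IgM was measured by ELISA on NP-BSA plates (biotin anti-IgM, streptavidin-HRP, ABTS, 405 nm) and titer interpolated against a pooled positive serum standard, reported as reduction vs vehicle. Whole-blood pBTK was taken at pre-last dose and 1 and 4 h post final dose.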"}, "[28]": {"test": "Stability in mouse plasma assessed as parent compound remaining after 6 hrs", "assay_type": "ADME, cell-free", "settings": "read-out: Stabilty", "summary_of_the_method": "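Compound incubated in plasma for 6 hours, then percentage of parent compound remaining determined.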"}, "[29]": {"test": "Toxicity in Sprague-Dawley rat assessed as effect on food consumption measured up to 13 weeks", "settings": "in vivo, 2184 h", "summary_of_the_method": "as §1"}, "[30]": {"test": "Kinetic solubility of compound at pH 1.5 by shake flask method", "assay_type": "physicochemical", "settings": "buffer, read-out: Kinetic_solubility"}, "[31]": {"test": "Toxicity in Sprague-Dawley rat assessed as effect on gross pathology measured up to 13 weeks", "settings": "in vivo, 2184 h", "summary_of_the_method": "as §1"}, "[32]": {"test": "Toxicity in cynomolgus monkey assessed as effect on clinical pathology measured up to 13 weeks", "set-up": "species or system Macaca fascicularis", "settings": "in vivo, 2184 h", "summary_of_the_method": "as §1"}, "[33]": {"test": "AUC (infinity) in cynomolgus monkey at 100 mg/kg", "assay_type": "ADME, organism-based, Macaca fascicularis", "set-up": "time infinity, dose 100 mg/kg", "settings": "in vivo", "summary_of_the_method": "as §2"}, "[34]": {"test": "Toxicity in cynomolgus monkey assessed as effect on clinical sign measured up to 13 weeks", "set-up": "species or system Macaca fascicularis", "settings": "in vivo, 2184 h", "summary_of_the_method": "as §1"}, "[35]": {"test": "Toxicity in cynomolgus monkey assessed as effect on gross pathology measured up to 13 weeks", "set-up": "species or system Macaca fascicularis", "settings": "in vivo, 2184 h", "summary_of_the_method": "as §1"}, "[36]": {"molecular_target": "Cytochrome P450 2D6 (Homo sapiens, UniProt P10635)", "sequence (P10635 whole entry)": "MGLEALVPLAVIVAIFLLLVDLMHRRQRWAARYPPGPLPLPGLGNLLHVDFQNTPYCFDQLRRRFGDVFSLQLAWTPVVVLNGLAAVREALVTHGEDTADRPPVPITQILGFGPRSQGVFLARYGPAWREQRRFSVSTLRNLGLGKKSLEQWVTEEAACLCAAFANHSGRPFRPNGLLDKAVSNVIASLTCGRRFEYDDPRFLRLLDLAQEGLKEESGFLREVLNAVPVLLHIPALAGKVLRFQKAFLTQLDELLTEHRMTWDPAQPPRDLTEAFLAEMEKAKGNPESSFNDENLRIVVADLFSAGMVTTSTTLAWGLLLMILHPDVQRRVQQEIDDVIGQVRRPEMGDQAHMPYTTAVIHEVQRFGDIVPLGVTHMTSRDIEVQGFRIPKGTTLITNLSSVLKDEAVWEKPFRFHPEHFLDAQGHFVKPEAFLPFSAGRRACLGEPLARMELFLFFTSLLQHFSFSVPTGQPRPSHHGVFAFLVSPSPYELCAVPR", "test": "Inhibition of CYP2D6 in human liver microsomes using dextromethorphan as substrate measured after 15 mins in presence of NADPH by LC-MS/MS analysis", "assay_type": "ADME"}}, "data": [{"compound": "Cc1cc(-c2ccnc(Nc3cnn(C)c3)n2)ccc1CNC(=O)N1CC(OC(C)C)C1", "values": [{"measurement": "Cmax", "setting": "[1]", "value": 282, "unit": "ng/mL"}, {"measurement": "bioavailability", "setting": "[2]", "value": 32, "unit": "%"}, {"measurement": "IC50", "setting": "[3]", "value": 0.17, "unit": "µM"}, {"measurement": "half-life", "setting": "[4]", "value": 54, "unit": "min"}, {"measurement": "bioavailability", "setting": "[5]", "value": 26, "unit": "%"}, {"measurement": "IC50", "setting": "[6]", "value": "> 25", "unit": "µM"}, {"measurement": "IC50", "setting": "[7]", "value": "> 25", "unit": "µM"}, {"measurement": "AUC", "setting": "[8]", "value": 2350, "unit": "ng·h/mL"}, {"measurement": "Drug metabolism", "setting": "[9]", "value": "Metabolite_Detected"}, {"measurement": "Activity", "setting": "[10]", "value": "Non-Toxic"}, {"measurement": "AUC(0-inf)", "setting": "[11]", "value": 376000, "unit": "ng·h/mL"}, {"measurement": "Activity", "setting": "[12]", "value": "Non-Toxic"}, {"measurement": "Activity", "setting": "[13]", "value": "Not Active"}, {"measurement": "Activity", "setting": "[14]", "value": "Non-Toxic"}, {"measurement": "AUC", "setting": "[15]", "value": 11900, "unit": "ng·h/mL"}, {"measurement": "Activity", "setting": "[16]", "value": "Non-Toxic"}, {"measurement": "Activity", "setting": "[17]", "value": "Not Active"}, {"measurement": "IC50", "setting": "[18]", "value": "> 25", "unit": "µM"}, {"measurement": "CL", "setting": "[19]", "value": 26, "unit": "%"}, {"measurement": "Cmax", "setting": "[20]", "value": 652, "unit": "ng/mL"}, {"measurement": "Activity", "setting": "[21]", "value": "Non-Toxic"}, {"measurement": "ED50", "setting": "[22]", "value": 4.4, "unit": "mg/kg"}, {"measurement": "NOAEL at 2184 h", "setting": "[23]", "value": 50, "unit": "mg/kg/day"}, {"measurement": "NOAEL at 2184 h", "setting": "[24]", "value": 100, "unit": "mg/kg/day"}, {"measurement": "solubility kinetic", "setting": "[25]", "value": "> 10", "unit": "µg/mL"}, {"measurement": "AUC", "setting": "[26]", "value": 1940, "unit": "ng·h/mL"}, {"measurement": "IC50", "setting": "[27]", "value": 0.13, "unit": "µM"}, {"measurement": "remaining at 6 h", "setting": "[28]", "value": "> 95", "unit": "%"}, {"measurement": "Activity", "setting": "[29]", "value": "Non-Toxic"}, {"measurement": "solubility kinetic", "setting": "[30]", "value": "> 50", "unit": "µg/mL"}, {"measurement": "Activity", "setting": "[31]", "value": "Non-Toxic"}, {"measurement": "Activity", "setting": "[32]", "value": "Non-Toxic"}, {"measurement": "AUC(0-inf)", "setting": "[33]", "value": 129000, "unit": "ng·h/mL"}, {"measurement": "Activity", "setting": "[34]", "value": "Non-Toxic"}, {"measurement": "Activity", "setting": "[35]", "value": "Non-Toxic"}, {"measurement": "IC50", "setting": "[36]", "value": "> 25", "unit": "µM"}]}]}
